Compound activity: PubChem BioAssay, several laboratories
APP 5'UTR act – APP 5'UTR luciferase reporter activation; SH-SY5Y APP 5'UTR luciferase reporter, luminescence; zero percent = DMSO vehicle wells; 1% of 190,000 active; activation, % at 2 µM;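 active = activation above a set limit, based on mean plus 3 SD of controls, cut at about 140% in these data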
STAT3 act – increases IL-6 driven STAT3 reporter signal; U3A cells, IL-6 STAT3-luciferase reporter, luminescence; 100% = signal with IL-6 EC80 alone; activation (% of control), % at 5.6 µM; 0.91% of 190,000 active;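 active = activation above the screen-wide mean of compound activation plus 3 SD, cut at about 130% in these data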;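 note: 0% = background luminescence of wells with medium and substrate only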
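Material: human STAT1-deficient U3A cells with stable STAT3-luciferase reporter / Probe or stimulus: IL-6 stimulus at 33 ng/mL final / Schedule: 1 h compound pre-exposure, 6 h IL-6 stimulation, 37 °C / Technique: luminescence / Read-out basis: percent of IL-6-only median luminescence / Control set: IL-6-only high control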
NF-kB expr up – compounds increasing NF-kB expression in human neuronal cells; 1.6% of 190,000 active; NF-kB reporter expression; hits give high values; AID 1239; fold change at 12.5 µM; in the data active = fold change above about 3.3
STAT1 inh – inhibitors of IFN-gamma induced STAT1 signaling; inhibition, % at 5.5 µM; 0.35% of 200,000 active; NIH 3T3 STAT1-luciferase reporter, luminescence; AID 920;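 active = inhibition above a set limit, the mean inhibition across all tested compounds plus 3 SD, cut at about 34% in these data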;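 note: 0% = IFN-gamma with DMSO and 100% = IFN-gamma with 300 µM nifuroxazide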
STAT1 act – increases IFN-gamma driven STAT1 reporter signal. AID 932. NIH 3T3 STAT1-luciferase reporter, luminescence; 100% = IFN-gamma alone, no compound. activation (% of control), % at 5.5 µM. 2.6% of 200,000 active;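 active = activation above the screen-wide mean activation plus 3 SD, cut at about 130% in these data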;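 note: raw ratio to IFN-gamma control signal so 100% means no change and 0% no light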
STAT3 inh – inhibitors of IL-6 induced STAT3 signaling; U3A cells, IL-6 STAT3-luciferase reporter, luminescence; host cell line lacks STAT1; inhibition, % at 5.5 µM; 0.89% of 190,000 active; AID 862;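 active = inhibition above the mean inhibition across all screened compounds plus 3 SD, cut at about 44% in these data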;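 note: 0% = DMSO only wells and 100% = 100 µM nifuroxazide control wells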
Active calls of the source: *; / = no result shown. Most compounds without a hit are left out; they make up all but 5.1% or so of the library.

SMILES | APP 5'UTR act | STAT3 act | NF-kB expr up | STAT1 inh | STAT1 act | STAT3 inh
COc1ccc(NC(=S)NNC(=O)c2cccs2)cc1 | 42 | 103 | 1.6 | -17 | 115 | -3
CCCC(=O)NC(c1ccccc1OC)c1ccc2cccnc2c1O (configuration not stated) | -75 | 90 | 4.7* | 6 | 93 | 14
CN(C)S(=O)(=O)c1ccc2nnn(O)c2c1 | 8 | 103 | 0.83 | -7 | 104 | 5
Cc1ccc(CNC(=O)c2ccc(C#CC(C)(C)O)s2)cc1 | -11 | 104 | 1.1 | 5 | 95 | -4
O=c1c2c(-c3cccs3)csc2ncn1-n1cccc1 | 20 | 136* | 0.77 | -6 | 106 | -40
CC(C)n1c(-c2ccco2)csc1=Nc1cccnc1 | -1 | 135* | 0.72 | 10 | 91 | -34
Cc1ccc2[nH]c(=O)cc(C(=O)OC(C)C)c2c1 | 6 | 102 | 1.2 | -4 | 101 | 2
Cc1ccc2nc3c(cc(C#N)c(=N)n3Cc3cccnc3)c(=O)n2c1 | 5 | 99 | 0.99 | -3 | 102 | 7
COc1ccc(C)cc1-n1nnnc1SC/C(O)=C(\C#N)c1nc2ccccc2[nH]1 | -2 | 112 | 0.91 | 6 | 94 | -10
CCN(Cc1ccccc1)c1ccc(N=Nc2nn(C)c(C)c2[N+](=O)[O-])cc1 | 27 | 102 | 1.4 | -36 | 133* | -8
COc1cccc(C(=O)NCC(=O)OCC(=O)c2ccccc2)c1 | 3 | 111 | 1.1 | -57 | 150* | -10
COc1ccccc1-c1nc(-c2ccc(Br)cc2)no1 | 162* | 135* | 4.7* | -36 | 135* | -38
CCn1ccc(C(=O)Nc2ccc(Cl)cn2)n1 | / | 95 | 2.8 | -34 | 131* | 15
C/C(=N\Nc1ccccn1)c1ccc(C#N)cc1 | -16 | 88 | 1.1 | -4 | 104 | 18
CCOc1ccccc1NC(=O)NC(=O)N(C)S(=O)(=O)c1ccc(C)cc1 | 4 | 103 | 0.96 | 5 | 95 | 2
O=C1NCCCC2c3cc(O)c4ccccc4c3OC12N1CCCCC1 (configuration not stated) | -11 | 47 | 0.56 | -6 | 106 | 63*
COc1ccc(OC)c2c1sc(=NC(=O)C(C)(C)C)n2C | -7 | 93 | 1.3 | -4 | 104 | 14
COc1ccccc1/C=C/C=N/NC(=O)c1ccccn1 | 121 | 80 | 4.6* | -35 | 133* | 28
Cc1ccc(C2=NNC3(CCOC(C)(C)C3)S2)cc1 (configuration not stated) | 178* | 89 | 2.9 | -18 | 114 | 16
O=C1/C(=C\c2ccccc2)CCc2c1[nH]c1ccccc21 | 162* | 104 | 4.7* | -46 | 141* | 5
Cc1sc2ncn(CC(=O)N3CCOCC3)c(=O)c2c1-c1ccccc1 | -10 | 99 | 0.94 | -1 | 101 | 8
COc1ccc(S(=O)(=O)N2Cc3ccccc3CC2C(=O)Nc2ccc3c(c2)OCO3)cc1 (configuration not stated) | 21 | 110 | 1.2 | -7 | 106 | -8
Brc1ccc(-c2nc(-c3cccnc3)no2)o1 | 38 | 92 | 1.2 | -35 | 132* | 13
CCc1nnc(NS(=O)(=O)c2ccc(N/C=C/C(=O)c3ccc(OC)cc3)cc2)s1 | 6 | 100 | 1.1 | -41 | 136* | 5
COc1ccc2nc(NC(=O)C3COc4ccccc4O3)sc2c1 (configuration not stated) | 132 | 75 | 3.4* | -12 | 111 | 35
SMILES | APP 5'UTR act | STAT3 act | NF-kB expr up | STAT1 inh | STAT1 act | STAT3 inh
NC(=O)c1ccsc1NC(=O)c1ccc2c(c1)CCCC2 | 180* | 69 | 8.2* | -43 | 139* | 36
COc1ccc(CCNC(=O)Nc2ccc3c(c2)OCO3)cc1OC | 11 | 95 | 1.1 | 3 | 95 | 11
O=[N+]([O-])c1ccc(Nc2cccc(F)c2)nc1 | -13 | 93 | 1.2 | 4 | 97 | 10
c1ccc(CCNc2ncnc3c2cnn3-c2ccccc2)cc1 | 135 | 98 | 6.5* | -43 | 140* | 7
NC(=O)c1ccccc1NC(=O)/C=C/c1cccc(Cl)c1 | 91 | 96 | 1.6 | -35 | 131* | 16
O=C(Cc1cccs1)N/N=C/C(Br)=C/c1ccccc1 | 74 | 107 | 1.4 | -53 | 148* | -4
Cc1ccnc(N2C(=O)c3ccccc3C2O)c1 (configuration not stated) | 153* | 82 | 2.6 | -26 | 123 | 27
Cc1nc2c(ccc3c([N+](=O)[O-])cccc32)c(C)c1C | 0 | 84 | 1.3 | 7 | 92 | 21
CCOc1ccc(NC(=O)c2ccco2)cc1 | 120 | 81 | 3.9* | -6 | 106 | 26
Cc1cc(Nc2c(C)n(C)n(-c3ccccc3)c2=O)c2ccccc2n1 | 0 | 96 | 1.3 | -2 | 102 | 8
Cc1cc(-c2ccc(Br)cc2)n[nH]1 | 25 | 83 | 1.5 | -40 | 137* | 27
CCC(CC)c1nnc(NC(=O)c2cc(C(=O)OC)cc([N+](=O)[O-])c2)s1 | 2 | 84 | 1.6 | 7 | 94 | 22
O=C(CCCc1ccccc1)Nc1cccc(C(=O)O)c1 | 13 | 40 | 2.9 | 71* | 33 | 73*
CCCc1ccc(OCc2nc(-c3ccc(NC(=O)c4ccco4)cc3)no2)cc1 | 61 | 108 | 2.3 | -33 | 133* | -6
COc1ccccc1/C=N/Nc1cc(N(C)C)nc(N(C)C)n1 | 2 | 99 | 1.1 | 7 | 91 | 7
CCOCC(=O)Nc1cc(C(=O)NCCc2ccccc2)ccc1Cl | 65 | 100 | 1.7 | -35 | 130* | 3
FC(F)(F)C(F)(F)c1nnc2ccc(-n3ccnc3)nn12 | -20 | 93 | 1.2 | 5 | 97 | 14
O=[N+]([O-])c1cccc(CSc2nnc(Cc3ccccc3)n2-c2ccc(F)cc2)c1 | -12 | 103 | 0.94 | 1 | 99 | -4
CC1CCN(c2nc(-c3cccnc3)nc3scc(-c4ccccc4)c23)CC1 | -4 | 96 | 0.9 | 3 | 97 | 9
CC(C)(C)/C(COc1ccccc1[N+](=O)[O-])=N/O | -4 | 100 | 1.2 | 1 | 97 | 9
CC(C)Oc1cccc(C(=O)O)c1 | -18 | 97 | 1.4 | -3 | 103 | 7
CCC1CCCCN1C(=O)Nc1cc(Cl)ccc1OC (configuration not stated) | 6 | 111 | 0.73 | -3 | 103 | -2
CC1Cc2ccccc2N1C(=S)NC(=O)c1ccco1 (configuration not stated) | -1 | 101 | 0.99 | -4 | 101 | 3
O=[N+]([O-])c1ccccc1S(=O)(=O)N1CCN(Cc2ccsc2)CC1 | 14 | 100 | 0.95 | 4 | 93 | 5
CCN(CC)S(=O)(=O)c1cccc(-c2nc3n(n2)Cc2ccccc2-3)c1 | -10 | 89 | 1.4 | -30 | 127 | 16
